Peptide text beside a SMILES is read from it.

We go through eight molecules from ChEMBL document CHEMBL3351280, “Exploration and pharmacokinetic profiling of phenylalanine based carbamates as novel substance p 1-7 analogues” (ACS Med Chem Lett, 2014).

Data set [1] concerns Plasma. Nature of the data set: Drug recovery in human plasma at 10 uM. The format is ADME, cell-free. Put shortly:
(§1)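 Human plasma protein binding was measured by equilibrium dialysis. The read-outs were fraction unbound and mass recovery.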

The test system of data set [2] is Plasma. The experiment in a line: Drug recovery in rat plasma at 10 uM. The format is ADME, cell-free.
A short description of data set [3]: Intrinsic clearance in rat microsomes. Type of data set: ADME, Microsome.
The nature of data set [4]: Intrinsic clearance in human microsomes. The format is ADME, Microsome.
A short description of data set [5]: Intrinsic clearance in human liver microsomes at 100 uM. The note with it: read-out: CLH. The format is ADME. On the technique in general: Liver microsomes are a subcellular fraction often used to study metabolism.
The nature of data set [6]: Half life in rat plasma at 100 uM. The format is ADME, cell-free.
The nature of data set [7]: Half life in human plasma at 100 uM. Type of data set: ADME, cell-free.
Data set [8] concerns the target T1, Solute carrier family 15 member 1 (Homo sapiens, UniProt P46059).
T1 sequence (P46059 whole entry): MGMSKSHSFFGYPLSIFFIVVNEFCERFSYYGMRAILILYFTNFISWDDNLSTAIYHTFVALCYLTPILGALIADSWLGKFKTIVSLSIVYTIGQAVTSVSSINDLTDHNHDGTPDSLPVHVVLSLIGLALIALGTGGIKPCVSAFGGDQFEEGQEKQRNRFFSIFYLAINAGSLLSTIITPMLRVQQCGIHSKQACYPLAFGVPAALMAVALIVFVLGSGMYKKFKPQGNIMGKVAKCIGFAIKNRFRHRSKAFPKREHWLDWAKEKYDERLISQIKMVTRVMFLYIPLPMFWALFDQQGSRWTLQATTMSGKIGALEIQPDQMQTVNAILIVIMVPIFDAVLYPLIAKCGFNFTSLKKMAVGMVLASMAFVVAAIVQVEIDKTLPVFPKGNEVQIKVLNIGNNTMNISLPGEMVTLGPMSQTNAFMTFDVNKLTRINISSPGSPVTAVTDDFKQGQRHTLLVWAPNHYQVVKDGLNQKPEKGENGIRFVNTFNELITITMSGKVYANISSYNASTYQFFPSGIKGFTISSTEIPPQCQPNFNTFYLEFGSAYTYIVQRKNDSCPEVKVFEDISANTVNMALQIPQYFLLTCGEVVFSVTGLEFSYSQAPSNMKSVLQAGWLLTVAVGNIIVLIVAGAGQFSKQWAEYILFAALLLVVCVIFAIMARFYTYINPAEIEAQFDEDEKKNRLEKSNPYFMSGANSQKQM
The experiment in a line: Drug uptake in CHO-PepT1 cells expressing PepT1 (unknown origin) assessed as transporter mediated uptake at 100 uM. The format is ADME, cell-based, Cricetulus griseus. The note with it: chinese hamster, cho-pept1, 100 µM. Put shortly:
(§2)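 Uptake was measured in CHO-PepT1 cells, which are stably transfected with PepT1, and in CHO-K1 cells as the control. It is expressed as pmol/mg protein/min. […] A PepT1/K1 uptake ratio above 1 was taken to indicate a PepT1 substrate. Values are mean ± SD.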

The nature of data set [9]: Drug uptake in CHOK1 cells at 100 uM. Type of data set: ADME, cell-based, Cricetulus griseus. The note with it: chinese hamster, cho-k1, 100 µM. In a few lines:
as §2

Data set [10] can be described thus: Apparent permeability from apical to basolateral side in human Caco2 cells at 100 uM. The note with it: Caco-2. The format is ADME, cell-based. In a few lines:
(§3)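 Caco-2 monolayers; apparent permeability coefficients (Papp) calculated from transport rates in the apical-to-basolateral and basolateral-to-apical directions. Efflux ratio is Papp(b–a)/Papp(a–b). The test concentration was 100 μM, or 25 μM for poorly soluble compounds after further dilution. Values are given as mean ± SD.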
Background: Caco-2 monolayers are a common model of the intestinal barrier.

Data set [11] in a line: Apparent permeability from basolateral to apical side in human Caco2 cells at 100 uM. The note with it: Caco-2. The format is ADME, cell-based. Put shortly: as §3
The nature of data set [12]: Fraction unbound in human plasma at 10 uM. The format is ADME, cell-free. In a few lines: as §1
Data set [13] is described as follows: Fraction unbound in rat plasma at 10 uM. Type of data set: ADME, cell-free.
Data set [14] can be described thus: Fraction unbound in rat brain at 10 uM. Type of data set: ADME, tissue-based.
Another data set has as its system Brain. The experiment in a line: Unbound brain volume of distribution in rat at 10 uM. Type of data set: ADME, tissue-based. The note with it: in vivo.
A short description of data set [15]: Drug recovery in rat brain at 10 uM. The note with it: read-out: Drug recovery. Type of data set: ADME, tissue-based.
A short description of data set [16]: Apparent permeability from apical to basolateral side in human Caco2 cells. Type of data set: ADME, cell-based. The note with it: Caco-2. In a few lines: (§4)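 Caco-2 monolayers; apparent permeability coefficients (Papp) calculated from transport rates in the apical-to-basolateral and basolateral-to-apical directions. Efflux ratio is Papp(b–a)/Papp(a–b). Values are given as mean ± SD.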

The nature of data set [17]: Efflux ratio of apparent permeability from basolateral to apical side to apical to basolateral side of human Caco2 cells. The note with it: Caco-2. The format is ADME, cell-based. Put shortly: as §4
A further data set relates to Hepatocyte. The experiment in a line: Intrinsic clearance in rat hepatocytes. The format is ADME, cell-based.
The target of a further data set is Cytochrome P450 2D6 (Homo sapiens, UniProt P10635). Nature of the data set: Inhibition of CYP2D6 (unknown origin). The format is ADME.
Another data set concerns the target Cytochrome P450 3A4 (Homo sapiens, UniProt P08684). Nature of the data set: Inhibition of CYP3A4 (unknown origin). Type of data set: ADME.
Another data set concerns the target T2, Cytochrome P450 1A2 (Homo sapiens, UniProt P05177).
T2 sequence (P05177 whole entry): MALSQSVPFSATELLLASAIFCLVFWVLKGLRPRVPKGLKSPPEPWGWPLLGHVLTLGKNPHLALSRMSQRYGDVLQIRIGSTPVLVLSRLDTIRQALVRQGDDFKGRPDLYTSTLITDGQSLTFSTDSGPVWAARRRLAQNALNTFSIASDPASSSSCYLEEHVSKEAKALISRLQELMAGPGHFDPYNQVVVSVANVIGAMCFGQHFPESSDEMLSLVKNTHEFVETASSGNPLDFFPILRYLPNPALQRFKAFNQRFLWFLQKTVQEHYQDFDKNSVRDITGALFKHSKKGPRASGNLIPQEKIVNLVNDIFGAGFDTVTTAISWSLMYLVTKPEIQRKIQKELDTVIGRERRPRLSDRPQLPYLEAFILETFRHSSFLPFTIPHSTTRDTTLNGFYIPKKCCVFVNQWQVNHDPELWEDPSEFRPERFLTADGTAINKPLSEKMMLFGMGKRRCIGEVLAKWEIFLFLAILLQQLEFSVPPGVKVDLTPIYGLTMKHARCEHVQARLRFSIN
The experiment in a line: Inhibition of CYP1A2 (unknown origin). The format is ADME.

A further data set concerns the target Cytochrome P450 2C9 (Homo sapiens, UniProt P11712). Nature of the data set: Inhibition of CYP2C9 (unknown origin). The format is ADME.
Data set [18] is described as follows: Intrinsic clearance in human liver microsomes at 25 uM. The format is ADME. The note with it: read-out: CLH.
Data set [19] can be described thus: Half life in rat plasma at 25 uM. The format is ADME, cell-free.
The nature of data set [20]: Half life in human plasma at 25 uM. The format is ADME, cell-free.
The target in data set [21] is T1, Solute carrier family 15 member 1. The experiment in a line: Drug uptake in CHO-PepT1 cells expressing PepT1 (unknown origin) assessed as transporter mediated uptake at 25 uM. The note with it: chinese hamster, cho-pept1, 25 µM. Type of data set: ADME, cell-based, Cricetulus griseus.
A short description of data set [22]: Drug uptake in CHOK1 cells at 25 uM. The format is ADME, cell-based, Cricetulus griseus. The note with it: chinese hamster, cho-k1, 25 µM.
Data set [23] can be described thus: in vitro. The note with it: human, Caco-2.
Data set [24] in a line: in vitro. The note with it: human, Caco-2. The source holds these as a separate data set.
A short description of data set [25]: in vitro. The note with it: human, Caco-2. This is another data set of the same source.
In a further data set the test system is PepT1. The experiment in a line: in vitro. The note with it: chinese hamster, CHO-PepT1 cells and CHO-K1 cells.

Chain of Cytochrome P450 2C9 (P11712 whole entry): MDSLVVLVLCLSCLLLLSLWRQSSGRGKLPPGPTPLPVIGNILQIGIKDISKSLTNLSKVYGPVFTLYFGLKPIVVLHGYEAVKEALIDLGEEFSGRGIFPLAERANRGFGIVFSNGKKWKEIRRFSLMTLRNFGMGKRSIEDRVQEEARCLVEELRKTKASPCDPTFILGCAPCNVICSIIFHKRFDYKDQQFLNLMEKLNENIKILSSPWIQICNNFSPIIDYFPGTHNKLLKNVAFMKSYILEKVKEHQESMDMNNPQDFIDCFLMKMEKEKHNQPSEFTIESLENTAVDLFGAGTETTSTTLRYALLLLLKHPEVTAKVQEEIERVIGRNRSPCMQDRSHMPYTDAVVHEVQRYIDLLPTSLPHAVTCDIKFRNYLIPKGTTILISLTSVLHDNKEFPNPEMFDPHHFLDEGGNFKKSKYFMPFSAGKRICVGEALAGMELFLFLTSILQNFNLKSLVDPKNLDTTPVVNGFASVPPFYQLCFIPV
Chain of Cytochrome P450 2D6 (P10635 whole entry): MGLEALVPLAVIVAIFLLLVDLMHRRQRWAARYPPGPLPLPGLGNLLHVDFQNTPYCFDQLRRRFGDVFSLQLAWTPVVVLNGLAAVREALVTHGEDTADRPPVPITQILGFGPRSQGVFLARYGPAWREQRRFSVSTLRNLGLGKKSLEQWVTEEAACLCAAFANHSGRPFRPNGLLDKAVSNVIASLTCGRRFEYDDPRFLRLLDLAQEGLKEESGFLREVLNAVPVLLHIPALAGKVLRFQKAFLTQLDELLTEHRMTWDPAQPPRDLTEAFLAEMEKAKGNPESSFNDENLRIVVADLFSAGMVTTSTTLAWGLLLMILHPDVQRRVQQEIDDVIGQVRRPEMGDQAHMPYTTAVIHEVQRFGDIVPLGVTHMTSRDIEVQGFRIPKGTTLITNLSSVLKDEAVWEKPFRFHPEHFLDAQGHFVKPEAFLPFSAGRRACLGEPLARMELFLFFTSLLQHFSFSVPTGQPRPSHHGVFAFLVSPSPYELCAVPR
Chain of Cytochrome P450 3A4 (P08684 whole entry): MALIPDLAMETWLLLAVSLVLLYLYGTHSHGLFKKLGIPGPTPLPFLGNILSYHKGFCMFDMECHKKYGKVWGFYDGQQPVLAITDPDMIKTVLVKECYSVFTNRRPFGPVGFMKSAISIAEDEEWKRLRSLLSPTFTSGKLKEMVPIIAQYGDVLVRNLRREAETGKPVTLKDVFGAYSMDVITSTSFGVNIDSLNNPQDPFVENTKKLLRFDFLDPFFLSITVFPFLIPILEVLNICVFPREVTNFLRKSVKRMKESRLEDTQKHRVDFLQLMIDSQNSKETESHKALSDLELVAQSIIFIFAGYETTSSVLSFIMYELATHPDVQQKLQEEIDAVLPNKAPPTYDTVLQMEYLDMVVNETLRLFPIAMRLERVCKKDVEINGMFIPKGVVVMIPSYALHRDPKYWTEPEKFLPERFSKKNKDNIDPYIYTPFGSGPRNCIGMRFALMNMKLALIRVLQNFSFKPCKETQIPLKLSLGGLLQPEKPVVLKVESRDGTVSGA

As for `NC(=O)[C@H](Cc1ccccc1)NC(=O)[C@@H](N)Cc1ccccc1` (H-Phe-Phe-NH2), the Drug recovery in the data set on Plasma [1] was determined as 22%; in the data set on Plasma [2] it was 1%. Further, the microsomal CLint in [3] came to 103 µL/min/mg; in [4] it was 97.3 µL/min/mg.

By half-life is commonly meant the time needed for the level to fall by half in the phase considered. High values mean slow loss, low ones fast loss. What is called Papp A→B is the apparent permeability from the apical to the basolateral side of a cell layer. Broadly, the Papp B→A is the apparent permeability from the basolateral to the apical side of a cell layer. As to `CS(=O)(=O)NC(=O)[C@H](Cc1ccccc1)NC(=O)OCc1ccccc1`, the microsomal CLint at 100 µM in data set [5] is 17 µL/min/mg. The half-life at 100 µM in data set [6] is 6.9 h; in [7], 26.7 h. The Drug uptake in data set [8] stood at 90 pmol/min/mg; in data set [9], 77 pmol/min/mg. The apparent permeability from apical to basolateral (Papp A→B) at 100 µM in [10] was 6 ×10⁻⁶ cm/s. For the same molecule, the Papp B→A at 100 µM in [11] was found to be 3 ×10⁻⁶ cm/s.

In general, fraction unbound refers to the share of the substance not bound to proteins or other matrix. The term efflux ratio denotes the permeability from basolateral to apical divided by that in the opposite direction, in the common usage. As to `NC(=O)[C@H](Cc1ccccc1)NC(=O)OCc1ccccc1`, the results for the free fraction (fraction unbound) at 10 µM in data set [12], in [13] and in data set [14] were 0.19, 0.18 and 0.17, respectively. The Drug recovery is on record as over 65% in the data set with Plasma [1] and over 70% with Plasma [2]. In addition, the Vdu in the data set on Brain amounted to 6 mL/g. The recovery at 10 µM in data set [15] is over 95%. For the same molecule, the Papp A→B in [16] turned out to be 31 ×10⁻⁶ cm/s. Moreover, in [17], the efflux ratio turned out to be 1. Moreover, the results for the microsomal CLint in [3] and in data set [4] were 21.2 µL/min/mg and 22.6 µL/min/mg, respectively. The molecule also yielded a CLH in the data set on Hepatocyte of 39.4 µL/min/mg. In addition, the INH at Cytochrome P450 2D6, at Cytochrome P450 3A4, on Cytochrome P450 1A2 and at Cytochrome P450 2C9 was over 20 µM each time.

In the case of `NC(=O)[C@@H]1[C@H](c2ccccc2)CCN1C(=O)[C@@H](N)Cc1ccccc1`, the Drug recovery in the data set on Plasma [1] and in the data set with Plasma [2] was over 95% throughout. Moreover, in the data set on Brain, the Vdu is 3.4 mL/g. Also, in data set [15], the recovery at 10 µM is over 95%.

Turning to `N#CNC(=O)[C@H](Cc1ccccc1)NC(=O)OCc1ccccc1`, the microsomal CLint at 25 µM in data set [18] worked out at 11 µL/min/mg. The half-life at 25 µM in data set [19] was 8.7 h; in data set [20], 6.6 h. Also, the Drug uptake in data set [21] and in data set [22] was 4 pmol/min/mg each time. The molecule further returned an apical-to-basolateral permeability (Papp A→B) at 25 µM in the data set “in vitro [23]” of 52 ×10⁻⁶ cm/s. Besides, the Papp B→A at 25 µM in “in vitro [24]” amounted to 62 ×10⁻⁶ cm/s. For the same molecule, the efflux ratio at 25 µM in “in vitro [25]” came out at 1.2. Also, the uptake ratio at 25 µM in the data set on PepT1 came out at 1.

Consider `O=C(N[C@@H](Cc1ccccc1)c1nnc(-c2ccccc2)o1)OCc1ccccc1`, for which, in [18], the microsomal CLint at 25 µM came out at 287 µL/min/mg. The half-life at 25 µM in data set [19] is 8.7 h; in data set [20] it was 11.2 h. Further, the Drug uptake in data set [21] worked out at 1082 pmol/min/mg; in [22], 1128 pmol/min/mg.

`O=C(N[C@@H](Cc1ccccc1)C(=O)NO)OCc1ccccc1`: the microsomal CLint at 25 µM in data set [18] was determined as 23 µL/min/mg. In addition, the half-life at 25 µM in data set [19] was 0.06 h; in [20] it was 7.9 h. In addition, the figures for the Drug uptake in data set [21] and in data set [22] were 5 pmol/min/mg and 4 pmol/min/mg, respectively. This molecule also had a Papp A→B at 25 µM in “in vitro [23]” of 60 ×10⁻⁶ cm/s. In “in vitro [24]”, the Papp B→A at 25 µM turned out to be 45 ×10⁻⁶ cm/s.

As for `O=C(N[C@@H](Cc1ccccc1)C(=O)NNC(=O)c1ccccc1)OCc1ccccc1`, the microsomal CLint at 25 µM in data set [18] was determined as 65 µL/min/mg. Also, the half-life at 25 µM in data set [19] is 0.31 h; in data set [20], 9.9 h. Moreover, the Drug uptake is recorded as 127 pmol/min/mg in data set [21] and 156 pmol/min/mg in [22]. This molecule also yielded a Papp A→B at 25 µM in “in vitro [23]” of 11 ×10⁻⁶ cm/s. In addition, the basolateral-to-apical permeability (Papp B→A) at 25 µM in “in vitro [24]” turned out to be 14 ×10⁻⁶ cm/s. For the same molecule, the efflux ratio at 25 µM in the data set “in vitro [25]” stood at 1.3. Further, the uptake ratio at 25 µM with PepT1 was 0.8.
